Calls of active or inactive are those of the source.
Legend:
[1] = test system: Mus musculus; test: Effect on motor coordination in C57BL/6 mouse at […], ip after 1 hrs; type: functional, organism-based
[2] = target: T1, Type-1 angiotensin II receptor (Homo sapiens) (UniProt P30556); test: Antagonist activity at AT1 angiotensin receptor expressed in SKNSH cells assessed as blockade of angiotensin 2-induced increase in antibody recognition at 100 nM by ELISA relative to control; type: functional, cell-based; parameters: scale not given: the % may be the effect or the level left
T1 sequence (whole entry): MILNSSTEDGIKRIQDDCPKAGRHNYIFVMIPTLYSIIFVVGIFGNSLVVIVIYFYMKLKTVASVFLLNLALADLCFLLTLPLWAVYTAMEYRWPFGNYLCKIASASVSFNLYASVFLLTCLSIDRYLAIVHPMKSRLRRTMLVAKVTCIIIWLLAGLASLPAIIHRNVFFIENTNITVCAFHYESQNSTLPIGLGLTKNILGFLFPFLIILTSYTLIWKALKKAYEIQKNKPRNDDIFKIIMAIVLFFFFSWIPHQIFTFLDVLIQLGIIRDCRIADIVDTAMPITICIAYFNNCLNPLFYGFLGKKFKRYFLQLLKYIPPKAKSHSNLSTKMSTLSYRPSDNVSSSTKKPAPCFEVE

[3] = target: Mu-type opioid receptor (Homo sapiens) (UniProt P35372); test: Antagonist activity at mu opioid receptor expressed in HEK293 cells assessed as blockade of secreted alkaline phosphatase activity at 1 uM after 6 hrs relative to control; type: functional, cell-based
How it was run: (§1)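 HEK-293 cells transiently co-transfected with pCRE-SeAP and a Flag-tagged receptor, 30,000 cells/well on poly-L-lysine. They were serum-starved 16–18 h, then exposed 6 h in serum-free medium to 10 μM forskolin (omitted for β2) plus the receptor agonist (100 nM), with or without peptide (1 μM). Heat-treated supernatant SeAP was read by CSPD chemiluminescence. Mean ± SEM, n = 6.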

[4] = target: Cannabinoid receptor 1 (Rattus norvegicus) (UniProt P20272); test: Antagonist activity at Long-Evans rat striatal membrane CB1 receptor assessed as blockade of Hu210-induced increase in GTPgammaS binding; type: functional
How it was run: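 Membranes (10 μg) came from striatum (CB1) or spleen (CB2). They were tested in GTPγS-binding or adenylyl cyclase assays with Hu-210 and test ligand (0–1 μM), or with Hu-210 curves with or without 10 μM peptide; a 1 μM single-point combination was also used. Mean ± SE of triplicates.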

[5] = target: T2, Alpha-2A adrenergic receptor (Homo sapiens) (UniProt P08913); test: Antagonist activity at alpha2A adrenergic receptor expressed in SKNSH cells assessed as blockade of clonidine-induced increase in antibody recognition at 100 nM by ELISA relative to control; type: functional, cell-based; parameters: scale not given: the % may be the effect or the level left
T2 sequence (whole entry): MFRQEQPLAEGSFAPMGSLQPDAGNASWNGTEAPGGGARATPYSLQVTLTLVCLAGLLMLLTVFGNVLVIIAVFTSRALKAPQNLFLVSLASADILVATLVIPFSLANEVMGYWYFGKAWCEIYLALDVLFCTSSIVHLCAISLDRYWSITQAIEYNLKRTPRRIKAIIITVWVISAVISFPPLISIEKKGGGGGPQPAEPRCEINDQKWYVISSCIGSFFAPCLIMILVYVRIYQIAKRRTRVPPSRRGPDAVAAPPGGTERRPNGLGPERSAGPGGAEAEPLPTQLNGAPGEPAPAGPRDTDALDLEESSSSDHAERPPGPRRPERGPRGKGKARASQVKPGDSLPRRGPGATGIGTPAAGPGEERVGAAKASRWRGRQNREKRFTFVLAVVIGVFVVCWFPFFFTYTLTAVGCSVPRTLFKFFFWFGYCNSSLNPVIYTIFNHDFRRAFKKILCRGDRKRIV

[6] = target: Cannabinoid receptor 1 (Rattus norvegicus, UniProt P20272); test: Displacement of [3H]SR141716 from Long-Evans rat striatal membrane CB1 receptor
[7] = target: Cannabinoid receptor 1 (Homo sapiens) (UniProt P21554); test: Antagonist activity at CB1 receptor expressed in Neuro 2A cells assessed as blockade of Hu210-mediated increase in number of neurite outgrowth at 10 uM after 16 hrs; type: functional, cell-based
How it was run: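 Neuro 2A cells transfected with Flag-tagged CB1 or CB2 were exposed 16 h in 0.1% FBS medium to 100 nM Hu-210 with or without 10 μM peptide. The percentage of cells extending neurites was scored and normalized to untreated cells (100%). Mean ± SE of triplicate experiments.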

[8] = target: T1, Type-1 angiotensin II receptor (Homo sapiens); test: Antagonist activity at AT1 angiotensin receptor expressed in HEK293 cells assessed as blockade of angiotensin 2-mediated decrease in secreted alkaline phosphatase activity at 1 uM after 6 hrs relative to control; type: functional, cell-based; how it was run: as §1
[9] = target: Beta-2 adrenergic receptor (Homo sapiens) (UniProt P07550); test: Antagonist activity at beta2 adrenergic receptor expressed in HEK293 cells assessed as blockade of secreted alkaline phosphatase activity at 1 uM after 6 hrs relative to control; type: functional, cell-based; how it was run: as §1
[10] = test system: Rattus norvegicus; test: Antihyperalgesic effects in Wistar rat assessed as reduction of carrageenan-induced paw pressure at 5 ug/kg, intrathecal after 3 hrs; type: functional, organism-based
How it was run: (§2)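 Male Wistar rats (200 g) received carrageenan 200 μg/paw intraplantar in saline into the right hind paw. Peptide was given at the same time: intraplantar 10 μg/paw, intrathecal 0.5 or 5 μg/kg, or oral 50 or 100 μg/kg; saline-treated rats served as controls. Paw-pressure withdrawal threshold (force ramp 16 g/s) was read at 0 and 3 h. n = 6–8.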

[11] = target: T2, Alpha-2A adrenergic receptor (Homo sapiens); test: Antagonist activity at alpha2A adrenergic receptor expressed in SKNSH cells at 100 nM by ELISA relative to control; type: functional, cell-based; parameters: scale not given: the % may be the effect or the level left
[12] = target: Cannabinoid receptor 1 (Homo sapiens) (UniProt P21554); test: Antagonist activity at CB1 receptor expressed in Neuro 2A cells assessed as blockade of Hu210-mediated decrease in secreted alkaline phosphatase activity at 1 uM; type: functional, cell-based
How it was run: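 Neuro 2A cells co-expressing pCRE-SeAP and CB1 were serum-starved 16–18 h, then given 10 μM forskolin plus 100 nM Hu-210, with or without 1 μM peptide, for 6 h without serum. Secreted alkaline phosphatase in heat-treated supernatant was measured by CSPD luminescence. Mean ± SEM of sextuplicates, n = 2.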

[13] = target: Cannabinoid receptor 2 (Homo sapiens) (UniProt P34972); test: Antagonist activity at CB2 receptor expressed in SKNSH cells assessed as blockade of Hu210-induced increase in antibody recognition at 100 nM by ELISA relative to control; type: functional, cell-based; parameters: scale not given: the % may be the effect or the level left
[14] = target: Delta-type opioid receptor (Homo sapiens) (UniProt P41143); test: Antagonist activity at delta opioid receptor expressed in SKNSH cells at 100 nM by ELISA relative to control; type: functional, cell-based; parameters: scale not given: the % may be the effect or the level left
[15] = target: T1, Type-1 angiotensin II receptor (Homo sapiens); test: Antagonist activity at AT1 angiotensin receptor expressed in SKNSH cells at 100 nM by ELISA relative to control; type: functional, cell-based; parameters: scale not given: the % may be the effect or the level left
[16] = test system: Rattus norvegicus; test: Antihyperalgesic effects in Wistar rat assessed as reduction of carrageenan-induced paw pressure at 0.5 ug/kg, intrathecal after 3 hrs; type: functional, organism-based; how it was run: as §2
[17] = target: Beta-2 adrenergic receptor (Homo sapiens) (UniProt P07550); test: Antagonist activity at beta2 adrenergic receptor expressed in SKNSH cells assessed as blockade of isoproterenol-induced increase in antibody recognition at 100 nM by ELISA relative to control; type: functional, cell-based; parameters: scale not given: the % may be the effect or the level left
[18] = target: Beta-2 adrenergic receptor (Homo sapiens) (UniProt P07550); test: Antagonist activity at beta2 adrenergic receptor expressed in HEK293 cells assessed as blockade of […] in secreted alkaline phosphatase activity at 1 uM after 6 hrs relative to control; type: functional, cell-based; how it was run: as §1

Chain of Beta-2 adrenergic receptor (Homo sapiens) (P07550 whole entry, looked up): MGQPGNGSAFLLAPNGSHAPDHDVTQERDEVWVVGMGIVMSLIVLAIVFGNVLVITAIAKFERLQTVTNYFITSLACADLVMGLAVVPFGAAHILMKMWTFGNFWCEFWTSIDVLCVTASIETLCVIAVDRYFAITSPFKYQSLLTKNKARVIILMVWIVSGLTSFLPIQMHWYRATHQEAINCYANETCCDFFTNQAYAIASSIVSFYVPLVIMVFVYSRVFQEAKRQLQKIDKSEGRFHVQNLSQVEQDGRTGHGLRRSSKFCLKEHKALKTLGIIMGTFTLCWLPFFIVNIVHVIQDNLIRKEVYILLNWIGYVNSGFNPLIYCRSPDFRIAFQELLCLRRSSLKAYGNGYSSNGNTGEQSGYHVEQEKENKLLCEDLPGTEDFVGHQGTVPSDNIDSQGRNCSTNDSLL
Chain of Cannabinoid receptor 1 (Homo sapiens) (P21554 whole entry): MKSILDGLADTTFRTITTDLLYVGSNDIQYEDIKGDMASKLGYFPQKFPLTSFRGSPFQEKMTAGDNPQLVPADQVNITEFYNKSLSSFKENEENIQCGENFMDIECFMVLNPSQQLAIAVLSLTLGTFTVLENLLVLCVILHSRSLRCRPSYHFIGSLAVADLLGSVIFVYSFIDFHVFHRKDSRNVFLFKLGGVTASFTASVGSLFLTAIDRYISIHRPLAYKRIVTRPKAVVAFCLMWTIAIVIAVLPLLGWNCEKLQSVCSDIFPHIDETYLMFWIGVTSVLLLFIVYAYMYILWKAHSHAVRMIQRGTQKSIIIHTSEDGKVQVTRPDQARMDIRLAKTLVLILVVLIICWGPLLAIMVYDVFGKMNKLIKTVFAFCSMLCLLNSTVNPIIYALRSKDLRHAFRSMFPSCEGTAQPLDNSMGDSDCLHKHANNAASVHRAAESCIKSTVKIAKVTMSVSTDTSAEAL
Chain of Cannabinoid receptor 2 (Homo sapiens) (P34972 whole entry): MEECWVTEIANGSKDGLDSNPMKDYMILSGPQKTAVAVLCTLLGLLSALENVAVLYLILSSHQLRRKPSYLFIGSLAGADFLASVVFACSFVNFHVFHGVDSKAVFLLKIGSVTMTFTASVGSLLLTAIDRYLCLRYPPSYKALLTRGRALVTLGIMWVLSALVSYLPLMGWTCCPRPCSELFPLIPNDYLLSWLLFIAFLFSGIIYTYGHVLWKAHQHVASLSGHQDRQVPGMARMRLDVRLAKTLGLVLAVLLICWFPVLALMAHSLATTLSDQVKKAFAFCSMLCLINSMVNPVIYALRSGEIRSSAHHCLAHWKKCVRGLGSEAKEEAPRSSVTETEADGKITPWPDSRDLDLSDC
Chain of Cannabinoid receptor 1 (P20272 whole entry): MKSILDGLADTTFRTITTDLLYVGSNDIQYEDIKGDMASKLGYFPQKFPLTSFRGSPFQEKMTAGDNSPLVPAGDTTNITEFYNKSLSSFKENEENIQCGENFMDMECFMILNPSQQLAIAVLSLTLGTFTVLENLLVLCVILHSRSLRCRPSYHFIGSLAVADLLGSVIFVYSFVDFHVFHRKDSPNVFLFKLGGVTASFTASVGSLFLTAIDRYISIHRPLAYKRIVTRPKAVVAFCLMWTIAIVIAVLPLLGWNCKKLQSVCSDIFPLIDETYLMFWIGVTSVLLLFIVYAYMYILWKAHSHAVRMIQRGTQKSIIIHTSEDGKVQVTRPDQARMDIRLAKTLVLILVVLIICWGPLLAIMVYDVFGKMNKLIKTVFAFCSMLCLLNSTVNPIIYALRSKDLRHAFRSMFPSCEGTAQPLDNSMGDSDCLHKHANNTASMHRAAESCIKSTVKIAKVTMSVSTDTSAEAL
Chain of Cannabinoid receptor 1 (Rattus norvegicus) (P20272 whole entry): as above
Chain of Delta-type opioid receptor (Homo sapiens) (P41143 whole entry): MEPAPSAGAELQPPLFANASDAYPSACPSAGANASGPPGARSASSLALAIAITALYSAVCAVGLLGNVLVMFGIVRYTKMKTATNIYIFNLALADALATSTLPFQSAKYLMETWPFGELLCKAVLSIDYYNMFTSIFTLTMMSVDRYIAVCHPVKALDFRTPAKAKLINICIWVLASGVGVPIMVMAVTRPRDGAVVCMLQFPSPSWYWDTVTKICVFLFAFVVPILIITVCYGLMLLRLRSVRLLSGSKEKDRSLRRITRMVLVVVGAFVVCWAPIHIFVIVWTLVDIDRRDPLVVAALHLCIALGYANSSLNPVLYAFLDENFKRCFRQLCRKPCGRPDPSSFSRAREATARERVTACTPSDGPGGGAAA
Chain of Mu-type opioid receptor (Homo sapiens) (P35372 whole entry): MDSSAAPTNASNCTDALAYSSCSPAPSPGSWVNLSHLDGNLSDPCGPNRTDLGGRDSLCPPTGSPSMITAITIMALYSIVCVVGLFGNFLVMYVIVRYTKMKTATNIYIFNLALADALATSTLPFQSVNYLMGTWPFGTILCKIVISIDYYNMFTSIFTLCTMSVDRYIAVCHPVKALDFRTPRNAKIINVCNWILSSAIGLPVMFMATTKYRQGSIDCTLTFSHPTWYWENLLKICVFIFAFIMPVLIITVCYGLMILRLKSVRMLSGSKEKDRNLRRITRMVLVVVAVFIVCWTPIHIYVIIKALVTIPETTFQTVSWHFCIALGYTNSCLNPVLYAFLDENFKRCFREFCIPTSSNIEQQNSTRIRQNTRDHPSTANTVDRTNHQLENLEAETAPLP

Activity [2]: 140%
Activity [3]: 0.98
Activity [4]: Active
Activity [5]: 130%
EC50 [6]: 350 pM
Activity [7]: Active
Activity [8]: 1.02
Activity [9]: 0.96
Activity [11]: 103%
Activity [12]: Active
Activity [13]: 108%
Activity [14]: 101%
Activity [15]: 110%
Activity [17]: 157%
Activity [18]: 1.24
Structure (SMILES): CC(C)C[C@H](NC(=O)[C@H](Cc1ccccc1)NC(=O)[C@H](CCCCN)NC(=O)[C@H](Cc1ccccc1)NC(=O)[C@H](CC(N)=O)NC(=O)[C@@H](NC(=O)[C@@H]1CCCN1)C(C)C)C(=O)N[C@@H](CO)C(=O)N[C@@H](Cc1cnc[nH]1)C(=O)O [HEMOPRESSIN]
Activity [1]: inactive
Activity [10]: Active
Activity [16]: Active

Reference: ChEMBL document CHEMBL1156534, “Hemopressin is an inverse agonist of CB1 cannabinoid receptors” (Proc Natl Acad Sci U S A, 2007)
